An excerpt weighted towards active compounds, which were near 2.8% of everything screened.
Measles CPE: compounds protecting cells from measles virus cytopathic effect, primary screen, measles RdRp inhibitor project, single point, MLSMR library, absorbance. 1.5% of 140,000 active. Measles virus-infected cells, CPE protection. protection (pct of control), % at 4 µM; in the data active = protection mostly above about 24%, no sharp cut-off; inactive = mostly below about 26%
NPY Y2 blocker: NPY-Y2 receptor antagonists, primary screen, cell-based. Neuropeptide Y receptor type 2 (Homo sapiens), P49146. NPY-Y2 expressing cells, antagonist mode. inhibition, % at 2.7 µM. 0.99% of 140,000 active. AID 793, 2007; in the data active = inhibition above about 17%;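 note: 0% = vehicle with agonist challenge and 100% = reference antagonist with challenge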
NPY-Y2 PAM-ag: NPY-Y2 potentiators or agonists, primary screen, cell-based | 0.45% of 220,000 active | AID 1359, 2008 | activation, % at 3.6 µM | cells expressing NPY-Y2, potentiator/agonist read-out | Neuropeptide Y receptor type 2 (Homo sapiens), P49146; in the data active = activation above about 27%;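 note: cells stimulated with NPY near EC25 plus isoproterenol at EC100; 0% = vehicle plus submaximal agonist and 100% = vehicle plus saturating agonist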
NPY Y1 blocker: NPY-Y1 receptor antagonists, primary screen, cell-based. inhibition, % at 3.6 µM. AID 1040, 2008. HEK293-CNG Y1 cells, membrane potential fluorescence; NPY at EC95, then isoproterenol. 1% of 200,000 active;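 active = inhibition above the campaign mean inhibition of all tested compounds plus 3 SD, cut at about 20% in these data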;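 note: 0% = DMSO wells given NPY plus isoproterenol and 100% = isoproterenol alone without NPY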
Target sequence (P25929 whole entry, looked up): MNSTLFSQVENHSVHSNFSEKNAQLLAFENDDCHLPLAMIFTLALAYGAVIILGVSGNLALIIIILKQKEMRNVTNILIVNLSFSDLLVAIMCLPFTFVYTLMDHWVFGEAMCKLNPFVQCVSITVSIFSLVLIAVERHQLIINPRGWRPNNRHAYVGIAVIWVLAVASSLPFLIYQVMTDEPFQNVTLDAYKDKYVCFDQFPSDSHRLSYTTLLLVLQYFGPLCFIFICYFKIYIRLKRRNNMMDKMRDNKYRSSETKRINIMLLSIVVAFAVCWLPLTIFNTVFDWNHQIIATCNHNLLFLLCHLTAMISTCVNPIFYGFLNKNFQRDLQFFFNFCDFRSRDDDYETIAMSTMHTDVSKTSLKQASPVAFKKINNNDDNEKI
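Assay system: HEK293 Y1/CNG channel cell line; Doses: single compound dose of 3.6 µM, 0.4% DMSO; Timing: dye 3 h, compound 60 min room temperature, stimulation 45 min; Technique: Membrane-potential fluorescent dye readout; Measure: % inhibition of NPY effect.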
Mdm2 ligase inh: MDM2-luciferase reporter signal enhancers, primary screen, MDM2 E3 ligase inhibitor project, cell-based, luminescence, 1536-well; cell-based MDM2 ubiquitination luciferase reporter, 2 h; 0 = plate control, 100 = twice control, blank-subtracted; signal enhancement, % at 5 µM; 0.11% of 210,000 active; AID 1230, 2008;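 active = signal enhancement of 30% or more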;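 note: luminescence tracks abundance of the self-degrading MDM2-luciferase fusion protein; higher signal means inhibition of MDM2 E3 ligase activity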
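Material: Stable MDM2–luciferase fusion reporter cells | Amount: 2000 cells seeded into each well | Dosing: One concentration, 5 µM, with 0.2% DMSO | Incubation: 4 h cell settling then 2 h compound exposure, 37 °C | Measured by: Luciferase luminescence | Read-out basis: % enhancement relative to plate controls after blank subtraction | Benchmarks: Control and blank well means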
NPY1 pot ag: NPY-Y1 receptor potentiators or agonists, primary screen, cell-based; activation, % at 3.6 µM; NPY-Y1 expressing cells, potentiator/agonist activation; Neuropeptide Y receptor type 1 (Homo sapiens), P25929; 0.37% of 220,000 active; in the data active = activation above about 33%, passing the limit was not always enough;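 note: cells stimulated with NPY at EC10 then isoproterenol at EC100; 0% = low agonist plus stimulus and 100% = saturating agonist plus stimulus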
NPY-Y1 pot conf: NPY-Y1 potentiators or agonists, confirmation, cell-based. 20% of 280 active. cell-based NPY-Y1 potentiator/agonist assay. shares compounds with NPY1 pot ag. activation, % at 3.6 µM; in the data active = activation above about 45%;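 note: cells challenged with NPY at its EC10 plus isoproterenol stimulus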
NPY-Y2 counter: NPY-Y2 potentiators or agonists, counter-screen for NPY-Y1 potentiator project, cell-based, fluorescence; shares compounds with NPY1 pot ag; HEK293-CNG cells, membrane-potential fluorescence (FLIPR), 1536-well; activation, % at 3.6 µM; 20% of 280 active; AID 1649, 2009; in the data active = activation above about 33%
NPY-Y1 ag: NPY-Y1 direct agonists without NPY, confirmation, counter-screen for NPY-Y1 potentiator project, cell-based, fluorescence. 50% of 280 active. activation, % at 3.6 µM. HEK293 Y1-CNGC, membrane potential fluorescence, agonist mode. shares compounds with NPY1 pot ag;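 active = percent activation above the mean of DMSO-only control wells plus 3 SD of those wells, cut at about 18% in these data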;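 note: cells challenged with isoproterenol plus Ro 20-1724 with no NPY in test wells; Y1 agonism lowers isoproterenol-driven cAMP and reduces probe fluorescence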
NPY-Y2 agonist: NPY-Y2 direct agonists without NPY, counter-screen for NPY-Y1 potentiator project, cell-based, fluorescence; shares compounds with NPY1 pot ag; HEK293 Y2-CNGC, membrane potential fluorescence, agonist mode; activation, % at 3.6 µM; 67% of 280 active; AID 1698, 2009;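 active = activation above the solvent-only control wells' mean plus 3 SD, cut at about 11% in these data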;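 note: 0% = DMSO with isoproterenol and 100% = 40 nM NPY maximal response; agonism lowers cAMP so well fluorescence drops in active wells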
CNGC counter: CNGC cAMP sensor activity inhibitors, counter-screen for NPY-Y1 potentiator/agonist project, cell-based, HEK293-CNG parental, membrane potential fluorescence, Y1 set | inhibition, % at 3.6 µM | isoproterenol cAMP | AID 1704, 2009 | 42% of 280 active | shares compounds with NPY1 pot ag;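 active = inhibition above the mean of stimulated solvent-only control wells plus 3 SD, cut at about 22% in these data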;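 note: 0% = isoproterenol-stimulated DMSO wells and 100% = unstimulated DMSO wells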
Active calls of the source: *; / = no result given.

SMILES	Measles CPE	NPY Y2 blocker	NPY-Y2 PAM-ag	NPY Y1 blocker	Mdm2 ligase inh	NPY1 pot ag	NPY-Y1 pot conf	NPY-Y2 counter	NPY-Y1 ag	NPY-Y2 agonist	CNGC counter
O=C(Nc1ccncc1)c1ccc2c(c1)C(=O)N(C1CCCCC1)C2=O	4	2	1	-1	-27	45*	2	17	18*	5	2
O=[N+]([O-])c1ccccc1/C=N/Nc1nnc(-c2ccccc2)c(-c2ccccc2)n1	27	-1	1	1	-2	-1	/	/	/	/	/
Cc1noc(-c2ccc(C(F)(F)F)cc2)c1NC(=O)Nc1ccc(Cl)cc1	/	/	12	/	-11	63*	53*	31	53*	25*	37*
CC(=O)c1sc(Nc2nc3ccc(F)cc3s2)nc1C	6	-5	17	-20	-24	45*	28	15	16	20*	19
CCOC(=O)N1CCN(C(=O)/C(=C/c2cccs2)NC(=O)c2cccs2)CC1	/	/	2	-1	26	43*	3	-1	-6	-5	-6
CC(C)(C)c1ccccc1OCCCCN1CCCC1	13	6	1	12	-9	-12	/	/	/	/	/
O=C(O)CCCC(=O)Nc1ccccc1C(=O)N1CCOCC1	/	/	-20	3	/	-4	/	/	/	/	/
CCOC(=O)C1=C(C)C2C3C(=O)N(c4cc(C)ccc4C)C(=O)C3C1(C)C1C(=O)N(c3cc(C)ccc3C)C(=O)C21 (stereo unspecified)	11	-3	8	0	-21	44*	17	9	16	8	10
COC(=O)CSc1ccc(S(=O)(=O)N2CCCCCC2)cc1[N+](=O)[O-]	/	/	0	-12	5	60*	121*	100*	108*	104*	99*
Brc1ccc(Nc2nc(-c3cccnc3)cs2)cc1	/	/	28	-11	-4	37*	42	31	43*	38*	34*
COc1ccc(C(=O)/C=C/Nc2ccc(S(N)(=O)=O)cc2)cc1OC	/	/	8	/	-7	7	/	/	/	/	/
N#Cc1ccc(NC(=O)Nc2ccc(Cl)cc2)cc1	2	-2	27	-9	-18	49*	34	33	23*	28*	32*
Brc1ccccc1Cn1c(-c2cscn2)nc2ccccc21	4	13	4	-3	-13	3	/	/	/	/	/
CC(C)N(C(=O)c1sc2cc([N+](=O)[O-])ccc2c1Cl)C(C)C	4	4	23	1	-13	85*	9	7	-2	18*	6
Cc1ccc(O)c(C(=O)c2cnc3c(c2)c(-c2ccc(F)cc2)c(C#N)c(=O)n3C)c1	/	/	9	-4	0	42*	61*	55*	49*	54*	34*
C=CCn1c(=N)n(CC(O)COc2ccccc2OC)c2ccccc21 (stereo unspecified)	19	12	-9	12	-22	-8	/	/	/	/	/
Cc1ccc(S(=O)(=O)N(CC(=O)Nc2ccccc2C(=O)O)c2ccc(Cl)cc2)cc1	/	/	3	4	-10	44*	8	4	5	20*	7
O=C(/C=C/c1ccccc1)NC(NC(=S)Nc1cc(Cl)ccc1Cl)C(Cl)(Cl)Cl (stereo unspecified)	16	-3	25	-7	3	8	/	/	/	/	/
c1ccc(Oc2ncnc3oc(-c4ccccc4)cc23)cc1	5	2	-8	-1	-5	7	/	/	/	/	/
CC1(C)CC(=O)C2=C(C1)OC(N)=C(C#N)C2C1CC=CCC1 (stereo unspecified)	17	3	-10	1	-11	-12	/	/	/	/	/
O=C(ONc1ccc(N=NC(=O)c2ccccc2O)cc1)c1ccccc1	2	3	12	-1	-9	-14	/	/	/	/	/
COC(=O)CC1(C(=O)OC)Oc2ccc(Br)cc2C(=O)N1c1cc(Cl)c(Cl)cc1Cl (stereo unspecified)	/	/	18	/	-10	49*	22	5	10	7	20
S=C(NCCC(c1ccccc1)c1ccccc1)Nc1ccccc1Cl	8	5	3	2	-9	1	/	/	/	/	/
CCOC(=O)C1=C(c2ccccc2)NC(=O)NC1c1cc(Br)c(O)c(OC)c1 (stereo unspecified)	/	/	12	-3	-6	42*	0	3	-3	1	-2
O=C(c1cc(-c2cccc(O)c2)on1)N1CCN(C(c2ccccc2)c2ccccc2)CC1	10	1	-6	8	-23	32*	32	5	18*	16*	7
NC(N)=NCC(O)CN(c1ccccc1)c1ccccc1 (stereo unspecified)	/	/	-28	/	-6	-2	/	/	/	/	/
O=C(CN1c2ccccc2Sc2ccccc21)NNC(=S)Nc1ccc(Cl)cc1Cl	5	-5	31	-16	-2	68*	38	37*	16	46*	27*
CN1CCN(C(=O)c2ccc3c(=O)n(-c4ccc(F)cc4)c(=S)[nH]c3c2)CC1	/	/	-21	4	9	-6	/	/	/	/	/

Bioassay records as filed in PubChem.
